{"source": "paper PMC3793218", "about": "(Scientific Reports, 2013)", "key": {"human UGT1A1 [1]": {"biological_target": "T1, human UGT1A1 (Homo sapiens, UniProt P22309)", "T1 sequence (P22309 26-533)": "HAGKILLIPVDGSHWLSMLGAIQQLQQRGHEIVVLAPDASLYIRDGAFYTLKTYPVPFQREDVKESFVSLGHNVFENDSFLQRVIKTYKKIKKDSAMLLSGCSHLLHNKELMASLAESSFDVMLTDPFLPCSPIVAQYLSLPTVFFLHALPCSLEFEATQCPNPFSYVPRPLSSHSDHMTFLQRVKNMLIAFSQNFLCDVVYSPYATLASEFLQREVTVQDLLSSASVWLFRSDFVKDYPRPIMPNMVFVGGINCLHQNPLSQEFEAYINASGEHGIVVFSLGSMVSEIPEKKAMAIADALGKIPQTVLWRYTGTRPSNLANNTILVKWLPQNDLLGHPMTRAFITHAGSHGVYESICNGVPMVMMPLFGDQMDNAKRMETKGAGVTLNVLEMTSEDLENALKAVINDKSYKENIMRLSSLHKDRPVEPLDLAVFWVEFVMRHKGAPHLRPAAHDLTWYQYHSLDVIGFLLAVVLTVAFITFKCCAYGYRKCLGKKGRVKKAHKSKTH", "experiment": "Inhibition of estradiol 3-O-glucuronidation in the UGT1A1 recombinant system", "type": "biochemical", "settings": "for Inhibitory pattern against estradiol 3-O-glucuronidation: Recombinant UGT1A1, Dixon plot; for Inhibition of UGT1A1 activity: UGT1A1 recombinant system, 50 μM fatty acid", "method_in_brief": "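Recombinant UGT1A1 Supersomes (0.25 mg/ml) were used in 50 mM Tris-HCl pH 7.4, 10 mM MgCl2, 25 μg/ml alamethicin and 2 mM UDPGA, with test fatty acid at 1–50 μM, 3-min preincubation, and 30 min at 37°C. For IC50, estradiol was 10 μM, runs were duplicate, and values came from linear regression. For Ki, estradiol was 5, 10 or 20 μM with Dixon plot. Product measured by HPLC-fluorescence against authentic standard.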"}, "UGT1A1": {"test_system": "UGT1A1", "experiment": "Inhibition of estradiol 3-O-glucuronidation in human small intestine microsomes", "type": "biochemical", "settings": "human, human small intestine microsomes; for activity at 30 min, 50 μM: pH 7.4, probe estradiol (10 μM; estradiol 3-O-glucuronide formation)", "method_in_brief": "(§1)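 Microsomes from human liver or small intestine (0.25 mg/ml) were incubated with 50 mM Tris-HCl pH 7.4, 10 mM MgCl2, 25 μg/ml alamethicin, 2 mM UDPGA, estradiol at 5, 10 or 20 μM, and test fatty acid at 1–50 μM. After 3-min preincubation at 37°C, UDPGA was added to start; 30 min at 37°C; cold methanol stop. Glucuronide measured by HPLC-fluorescence (ex 280/em 310 nm); Dixon plot gave inhibition type and Ki.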"}, "[2]": {"test_system": "UGT1A1 activity in human small intestine microsomes", "experiment": "Inhibition of estradiol 3-O-glucuronidation in human small intestine microsomes", "type": "biochemical", "settings": "Human small intestine microsomes; Dixon plot", "method_in_brief": "as §1"}, "[3]": {"test_system": "bilirubin clearance by UGT1A1", "experiment": "Estimated ratio of intrinsic clearance", "settings": "Equation 4; DHA concentration in human breast milk around 60 μM"}, "hUGT1 mice": {"test_system": "hUGT1 mice", "type": "in vivo", "settings": "neonatal hUGT1 mice; oral 10 mg/kg at 12 days after birth; 48 hours after treatment; control increase 2.3 ± 3.2 mg/dL"}, "[4]": {"biological_target": "T2, UGT1A1 activity in human liver microsomes (Homo sapiens, UniProt P22309)", "T2 sequence (P22309 26-533)": "T1 sequence (P22309 26-533)", "experiment": "Inhibition of estradiol 3-O-glucuronidation in human liver microsomes", "type": "biochemical", "settings": "for Inhibitory pattern against estradiol 3-O-glucuronidation: Human liver microsomes, Dixon plot", "method_in_brief": "as §1"}, "human UGT1A1 [5]": {"biological_target": "T1, human UGT1A1", "settings": "read-out: Km value of bilirubin glucuronidation; cited from earlier work"}}}
{"smiles": "CCCCC/C=C\\C/C=C\\C/C=C\\C/C=C\\CCCC(=O)O", "note": "[Arachidonic acid]", "values": [{"measurement": "IC50", "setting": "human UGT1A1 [1]", "result": 22.7, "unit": "µM"}]}
{"smiles": "CC/C=C\\C/C=C\\C/C=C\\C/C=C\\C/C=C\\C/C=C\\CCC(=O)O", "note": "[DHA, docosahexaenoic acid]", "values": [{"measurement": "Ki at 30 min", "setting": "UGT1A1; pH 7.4", "result": 5.2, "unit": "µM"}, {"measurement": "Inhibitory pattern against estradiol 3-O-glucuronidation", "setting": "[2]", "result": "non-competitive"}, {"measurement": "IC50", "setting": "human UGT1A1 [1]", "result": 11.6, "unit": "µM"}, {"measurement": "Ki", "setting": "human UGT1A1 [1]", "result": 1.8, "unit": "µM"}, {"measurement": "Inhibitory pattern against estradiol 3-O-glucuronidation", "setting": "human UGT1A1 [1]", "result": "non-competitive"}, {"measurement": "R value (ratio of intrinsic clearance in presence and absence of inhibitor)", "setting": "[3]", "result": 0.08}, {"measurement": "Increase of serum bilirubin levels from 12 days to 14 days after birth", "setting": "hUGT1 mice", "result": 6.6, "unit": "mg/dL"}, {"measurement": "Ki", "setting": "[4]", "result": 4.3, "unit": "µM"}, {"measurement": "Inhibitory pattern against estradiol 3-O-glucuronidation", "setting": "[4]", "result": "non-competitive"}]}
{"smiles": "CC/C=C\\C/C=C\\C/C=C\\C/C=C\\C/C=C\\CCCC(=O)O", "note": "[EPA, eicosapentaenoic acid]", "values": [{"measurement": "IC50", "setting": "human UGT1A1 [1]", "result": 19.9, "unit": "µM"}]}
{"smiles": "CCCCC/C=C\\C/C=C\\CCCCCCCC(=O)O", "note": "[Linoleic acid]", "values": [{"measurement": "activity at 30 min, 50 μM", "setting": "UGT1A1", "result": "> 80", "unit": "%"}, {"measurement": "IC50", "setting": "human UGT1A1 [1]", "result": 33.1, "unit": "µM"}, {"measurement": "Ki", "setting": "human UGT1A1 [1]", "result": 22.1, "unit": "µM"}, {"measurement": "Inhibitory pattern against estradiol 3-O-glucuronidation", "setting": "human UGT1A1 [1]", "result": "non-competitively"}, {"measurement": "Ki", "setting": "[4]", "result": 24, "unit": "µM"}, {"measurement": "Inhibitory pattern against estradiol 3-O-glucuronidation", "setting": "[4]", "result": "non-competitively"}]}
{"smiles": "CCCCCCCC/C=C\\CCCCCCCC(=O)O", "note": "[Oleic acid]", "values": [{"measurement": "activity at 30 min, 50 μM", "setting": "UGT1A1", "result": "> 80", "unit": "%"}, {"measurement": "IC50", "setting": "human UGT1A1 [1]", "result": 31.6, "unit": "µM"}, {"measurement": "Ki", "setting": "human UGT1A1 [1]", "result": 23.4, "unit": "µM"}, {"measurement": "Inhibitory pattern against estradiol 3-O-glucuronidation", "setting": "human UGT1A1 [1]", "result": "non-competitively"}, {"measurement": "Ki", "setting": "[4]", "result": 29.3, "unit": "µM"}, {"measurement": "Inhibitory pattern against estradiol 3-O-glucuronidation", "setting": "[4]", "result": "non-competitively"}]}
{"smiles": "CCCCCC/C=C\\CCCCCCCC(=O)O", "note": "[Palmitoleic acid]", "values": [{"measurement": "IC50", "setting": "human UGT1A1 [1]", "result": 37.1, "unit": "µM"}]}
{"smiles": "CCCCCCCCCCCCCCCCCCCC(=O)O", "note": "[arachidic acid]", "values": [{"measurement": "IC50", "setting": "human UGT1A1 [1]", "result": "> 50", "unit": "µM"}, {"measurement": "Inhibition of UGT1A1 activity", "setting": "human UGT1A1 [1]", "result": "not inhibited at all"}]}
{"smiles": "CCCCCCCCCCCCCCCCCCCCCC(=O)O", "note": "[behenic acid]", "values": [{"measurement": "IC50", "setting": "human UGT1A1 [1]", "result": "> 50", "unit": "µM"}, {"measurement": "Inhibition of UGT1A1 activity", "setting": "human UGT1A1 [1]", "result": "not inhibited at all"}]}
{"smiles": "C=CC1=C(C)/C(=C/c2[nH]c(Cc3[nH]c(/C=C4\\NC(=O)C(C)=C4C=C)c(C)c3CCC(=O)O)c(CCC(=O)O)c2C)NC1=O", "note": "[bilirubin]", "values": [{"measurement": "Km", "setting": "human UGT1A1 [5]", "result": "~2", "unit": "µM"}]}
{"smiles": "CCCCCCCCCC(=O)O", "note": "[decanoic acid]", "values": [{"measurement": "IC50", "setting": "human UGT1A1 [1]", "result": "> 50", "unit": "µM"}]}
{"smiles": "CCCCCCCCCCCC(=O)O", "note": "[lauric acid]", "values": [{"measurement": "Inhibition of UGT1A1 activity", "setting": "human UGT1A1 [1]", "result": "not inhibited at all"}]}
{"smiles": "CCCCCCCCCCCCCCCCCCCCCCCC(=O)O", "note": "[lignoceric acid]", "values": [{"measurement": "Inhibition of UGT1A1 activity", "setting": "human UGT1A1 [1]", "result": "not inhibited at all"}]}
{"smiles": "CCCCCCCCCCCCCC(=O)O", "note": "[myristic acid]", "values": [{"measurement": "IC50", "setting": "human UGT1A1 [1]", "result": "> 50", "unit": "µM"}, {"measurement": "Inhibition of UGT1A1 activity", "setting": "human UGT1A1 [1]", "result": "not inhibited at all"}]}
{"smiles": "CCCCCCCCCCCCCCCC(=O)O", "note": "[palmitic acid]", "values": [{"measurement": "IC50", "setting": "human UGT1A1 [1]", "result": "> 50", "unit": "µM"}, {"measurement": "Inhibition of UGT1A1 activity", "setting": "human UGT1A1 [1]", "result": "not inhibited at all"}]}
{"smiles": "CCCCCCCCCCCCCCCCCC(=O)O", "note": "[stearic acid]", "values": [{"measurement": "IC50", "setting": "human UGT1A1 [1]", "result": "> 50", "unit": "µM"}]}
